Screens deposited in PubChem by Broad Institute.
Shown are actives, neighbours in structure and some others; about 1.2% of the full set was active somewhere.
CAL PDZ FP-1 = inhibitors of human CAL PDZ peptide binding; Q9HD26; purified CAL PDZ, TMR-peptide fluorescence polarization, 1 h; inhibition, % at 24.9 µM; hit rate 0.92% among 300,000; AID 602252;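 active = mean inhibition of at least 30% with at least half of replicates also reaching 30%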
CAL PDZ FP-2 = blocks peptide binding to human CAL PDZ domain. hit rate 0.02% among 330,000. inhibition, % at 20 µM. AID 504414. purified CAL PDZ, TMR-peptide fluorescence polarization, 1 h;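 active = highest replicate inhibition of at least 40%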
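System: purified tagged CAL PDZ domain construct (CerCALP). Schedule: 1 h incubation at room temperature before polarization reading. Medium: 25 mM sodium phosphate pH 7.4, 150 mM NaCl, TCEP, IgG, Thesit. Read-out: percent inhibition from loss of millipolarization. Measured by: FP readout, S and P plane fluorescence. Probe or stimulus: fluorescent TMR peptide probe.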
ARNT-TACC3 inh = disruptors of human ARNT/TACC3 interaction; AlphaScreen His-ARNT PAS-B/GST-TACC3 binding, luminescence; TACC3 fragment carries E629A point mutation; inhibition, % at 9.99 µM; hit rate 0.66% among 390,000;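 active = mean inhibition of replicates at least 50% and at least half of replicates each reaching 50%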
A number is an active result; n = inactive; x = no result given.

SMILES	CAL PDZ FP-1	CAL PDZ FP-2	ARNT-TACC3 inh
CCC(CNc1cc(OC)cc2cccnc12)NC1CCCCC1 (stereo not given)	n	n	x
Cc1nc(N)[nH]c(=O)c1CC(=O)OCCCl	56	n	n
CCOCC(=O)Nc1cccc(OC)c1	66	n	n
C[C@H](CO)N1C[C@H](C)[C@H](CN(C)C(=O)Nc2ccc(C(F)(F)F)cc2)Oc2ccc(N(C)C)cc2C1=O	x	x	n
O=C(Nc1ccccc1Oc1ccccc1)c1cc([N+](=O)[O-])ccc1Cl	n	n	n
C[C@@H]1CCCCO[C@H](CN(C)Cc2ccncc2)[C@H](C)CN([C@H](C)CO)C(=O)c2cc(NC(=O)Nc3cccc4ccccc34)ccc2O1	x	x	n
Cc1cc(C)nc(SCC(=O)Nc2cc(C)on2)n1	n	n	n
Fc1cccc(/C=N/Nc2ncnc3nc[nH]c23)c1	x	n	47
CCOC(=O)Cc1csc(NC(=O)/C=C\c2ccccc2)n1	n	n	n
Cc1[nH]n2c(=O)c3c(nc2c1-c1ccc(Cl)cc1)CCC3	n	n	n
C[C@@H]1CN([C@@H](C)CO)C(=O)Cc2cc(NS(=O)(=O)c3cccs3)ccc2O[C@@H]1CN(C)Cc1ccc(Cl)c(Cl)c1	x	x	n
Cc1cc(CN(C)C(=O)C2CCC(=O)N(CCc3cccc(F)c3)C2)on1 (stereo not given)	59	n	n
CC(=O)NC(c1ccccc1)c1cc([N+](=O)[O-])c2cccnc2c1O (stereo not given)	n	n	n
C[C@H]1CN([C@@H](C)CO)C(=O)c2cc(NC(=O)C3CC3)ccc2O[C@@H]1CN(C)C	x	x	n
O=C(NC1CCCC1)C(c1ccccc1)N(Cc1ccc(F)cc1)C(=O)c1csnn1 (stereo not given)	n	n	n
COc1ccc(NC(=O)N(C)C[C@H]2Oc3c(NC(=O)C4CCOCC4)cccc3C(=O)N([C@H](C)CO)C[C@@H]2C)cc1	x	x	n
Cc1ccc(C)c(N2CCN(Cc3nnnn3C3CCCCC3)CC2)c1	n	n	n
CCN(CC)S(=O)(=O)c1ccc(O)c(NC(=O)CN2CCc3ccccc3C2)c1	45	n	n
COc1ccc(S(=O)(=O)Nc2ccc3c(c2)C(=O)N([C@H](C)CO)C[C@H](C)[C@H](CN(C)C(=O)Nc2c(C)noc2C)OCCCC[C@H](C)O3)cc1	x	x	n
CN1CCN(C(=O)C[C@H]2CC[C@@H]3[C@H](COC[C@H](O)CN3CC3CCOCC3)O2)CC1	x	x	n
C[C@@H]1CN([C@H](C)CO)C(=O)c2cc(NC(=O)CCCN(C)C)ccc2O[C@@H](C)CCCCO[C@@H]1CN(C)S(=O)(=O)c1cn(C)cn1	x	x	n
CCCS(=O)(=O)c1nc(S(=O)(=O)c2ccc(C)cc2)c(NCCCN2CCCC2=O)s1	41.7	n	n
Cc1ccc(/C=C2/Sc3ccccc3N(CC(=O)NCC3CCCO3)C2=O)cc1 (stereo not given)	184	n	n
O=C(C[n+]1ccccc1)N/N=C/c1cc(Br)cc(Br)c1O	n	x	64
CN(c1ccccc1)S(=O)(=O)c1ccc(C(=O)Nc2nnc(-c3ccco3)o2)cc1	n	n	x
SMILES	CAL PDZ FP-1	CAL PDZ FP-2	ARNT-TACC3 inh
Cc1cnc(NC(=O)CCc2ccccc2)s1	n	n	n
CC(=O)OCC(=O)C1(O)CCC2C3CC(F)C4=CC(=O)CCC4(C)C3C(=O)CC21C (stereo not given)	130	n	n
Cn1c(=O)c2c(nc(N/N=C/c3cccs3)n2C)n(C)c1=O	x	n	n
C[C@@H]1CN([C@H](C)CO)C(=O)c2cc(NC(=O)C3CCCCC3)ccc2O[C@@H](C)CCCCO[C@@H]1CN(C)Cc1ccncc1	x	x	n
Clc1nssc1=Nc1ccc(Br)cc1	n	n	n
C1COC(NC(C2CC2)C2CC2)=N1	n	n	n
COc1cc2nc(Nc3ccc(C)c(Cl)c3)nc(N)c2cc1OC	n	n	n
CCOc1ccc(NC(=O)c2c(NC(=O)CNCCN3CCOCC3)sc3c2CCC3)cc1	n	n	63.9
C/C(=N/NC(=O)Cc1cc(=O)[nH][nH]1)c1ccc([N+](=O)[O-])cc1	36	n	n
N#CCCN(C(=O)COC(=O)Cc1ccc(Br)cc1)c1ccccc1	n	n	n
Cn1cnc(S(=O)(=O)N[C@@H]2CC[C@@H](CC(=O)Nc3ccccc3)O[C@H]2CO)c1	x	x	n
CCC(=O)N1N=C(c2cccs2)CC1c1ccc(C)cc1 (stereo not given)	n	n	n
Cc1ccc(O)c(/C=N/NC(=O)CN2CCCC2)c1	n	n	66.5
CCc1ccc(NC(=O)CSc2ccc(-c3cccnc3)nn2)cc1	n	n	n
COc1cc2c(cc1OC)C(c1ccc(Br)cc1)CC(=O)N2 (stereo not given)	62.3	x	n
O=C(C[C@H]1CC[C@H]2[C@@H](COC[C@H](O)CN2Cc2ccccc2)O1)N1CCOCC1	x	x	n
Cc1noc(C)c1S(=O)(=O)N(C)C[C@H]1OCCCC[C@@H](C)Oc2ccc(NS(=O)(=O)c3ccc(F)cc3)cc2C(=O)N([C@@H](C)CO)C[C@@H]1C	x	x	n
COc1ccc(NC(=O)C2CCN(S(=O)(=O)c3ccc(N4CCCC4=O)cc3)CC2)c(OC)c1	34	n	n
CN1CCN(c2ccc(S(=O)(=O)N3CCOCC3)cc2NC(=O)C2CCCCC2)CC1	n	n	n
Cc1ccc(-n2c(O)c(C=Nc3ccc4c(c3)OCO4)c3ccccc3c2=O)cc1C	n	n	n
C=C(C)CSc1nnc([C@@H]2CCCN2)o1	41.6	n	n
COc1ccccc1NC(=O)CSc1nnnn1-c1ccccc1OC	n	n	n
COc1ccc(NC(=O)CSc2nnc(Cn3cnc4ccccc43)n2C)cc1	n	n	n
COc1ccc(-c2nnc(SCc3ccccn3)n2C)cc1	n	n	x
CCOC(=O)N1CCC(=C(C#N)C(=O)Nc2cc(OC)ccc2OC)CC1	31	n	n
SMILES	CAL PDZ FP-1	CAL PDZ FP-2	ARNT-TACC3 inh
CNC[C@H]1OCCCC[C@@H](C)Oc2ccc(NC(=O)Nc3c(C)noc3C)cc2C(=O)N([C@H](C)CO)C[C@H]1C	x	x	n
Cc1ccc(NC2=C(NCCO)C(=O)c3ccccc3C2=O)cc1	n	n	48
Cc1ccccc1/C=N/Nc1nc2ccccc2[nH]1	n	n	n
COc1ccc(OC)c2sc(N3CCc4ccccc4C3)nc12	33	n	n
COC(=O)C1CCN(C(=O)C2CCC(=O)N(CCCc3ccccc3)C2)CC1 (stereo not given)	69	n	n
O=C(NCC[C@@H]1CC[C@@H](NC(=O)C2CCC2)[C@H](CO)O1)c1cc(Cl)cc(Cl)c1	x	x	n
